This is a sample that favours compounds with a hit; in the whole collection about 2% have one here.
PLCb3 inh: PLC-beta3 (human) inhibition, primary screen. Q01970. Purified PLC-beta3, fluorogenic substrate, fluorescence. inhibition, % at 12.2 µM. 370,000 compounds, 0.18% hits. AID 720704; in the data active means inhibition above about 11%;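 further: 0% = median of compound wells on plate and 100% = full blocker control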
Target sequence (Q01970 whole entry, looked up): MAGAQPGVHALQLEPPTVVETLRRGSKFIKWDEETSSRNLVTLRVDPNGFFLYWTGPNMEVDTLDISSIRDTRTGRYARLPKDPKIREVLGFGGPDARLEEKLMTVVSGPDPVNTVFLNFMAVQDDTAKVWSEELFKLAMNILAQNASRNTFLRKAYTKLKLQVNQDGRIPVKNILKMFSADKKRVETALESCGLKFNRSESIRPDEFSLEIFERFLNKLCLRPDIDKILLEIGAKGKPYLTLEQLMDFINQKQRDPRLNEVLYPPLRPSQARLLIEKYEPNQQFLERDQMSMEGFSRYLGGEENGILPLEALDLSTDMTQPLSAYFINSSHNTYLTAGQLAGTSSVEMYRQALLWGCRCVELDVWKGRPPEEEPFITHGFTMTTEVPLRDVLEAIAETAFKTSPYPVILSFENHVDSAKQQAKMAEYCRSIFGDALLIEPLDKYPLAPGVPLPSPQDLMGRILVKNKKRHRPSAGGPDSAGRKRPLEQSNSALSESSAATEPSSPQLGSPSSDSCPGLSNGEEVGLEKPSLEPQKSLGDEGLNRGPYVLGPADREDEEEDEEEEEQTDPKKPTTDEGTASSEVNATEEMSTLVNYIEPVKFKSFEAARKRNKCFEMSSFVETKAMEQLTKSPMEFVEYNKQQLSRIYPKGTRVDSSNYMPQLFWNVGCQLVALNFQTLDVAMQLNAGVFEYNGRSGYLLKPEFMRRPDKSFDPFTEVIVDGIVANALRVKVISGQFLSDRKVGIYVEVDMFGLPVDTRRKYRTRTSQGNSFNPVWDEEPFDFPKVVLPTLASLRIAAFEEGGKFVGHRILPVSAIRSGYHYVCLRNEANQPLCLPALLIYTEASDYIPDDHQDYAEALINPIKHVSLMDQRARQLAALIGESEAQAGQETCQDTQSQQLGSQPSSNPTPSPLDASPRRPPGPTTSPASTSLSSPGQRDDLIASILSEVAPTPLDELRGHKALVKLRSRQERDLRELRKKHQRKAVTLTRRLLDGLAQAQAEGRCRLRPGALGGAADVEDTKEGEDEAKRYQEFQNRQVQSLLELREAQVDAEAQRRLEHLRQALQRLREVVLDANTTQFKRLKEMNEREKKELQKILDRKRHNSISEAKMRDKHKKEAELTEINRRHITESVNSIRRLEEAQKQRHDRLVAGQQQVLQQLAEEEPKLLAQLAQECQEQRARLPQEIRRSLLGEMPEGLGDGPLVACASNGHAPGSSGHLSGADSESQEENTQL
VIM-2 inhibitor: inhibitors of Pseudomonas aeruginosa VIM-2 metallo-beta-lactamase; purified VIM-2, nitrocefin hydrolysis, epi-absorbance fluorescence; inhibition, % at 5.6 µM; 290,000 compounds, 0.89% hits;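 active means inhibition above the mean of all tested compounds plus 3 SD, cutoff set per screening run, cut at about 7.5% in these data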;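 further: red hydrolysis product quenches plate fluorescence so inhibitors raise well fluorescence; 0% = enzyme with DMSO and 100% = DMSO without enzyme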
PLCg1 inh: inhibitors of human phospholipase C gamma1 | purified PLC-gamma1, fluorogenic substrate, fluorescence | inhibition, % at 12.2 µM | 370,000 compounds, 0.84% hits | AID 720700
IMP-1 inh: blocks Pseudomonas aeruginosa IMP-1 metallo-beta-lactamase | 290,000 compounds, 0.45% hits | purified IMP-1, nitrocefin hydrolysis, epi-absorbance fluorescence | AID 1556 | inhibition, % at 5.6 µM;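 active means inhibition above the mean plus 3 SD of all compounds in the same screening run, cut at about 4.5% in these data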;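 further: 0% = IMP-1 with DMSO and 100% = DMSO wells lacking enzyme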
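System: purified IMP-1 / Input: IMP-1 dispensed at 0.2 nM / Medium: 50 mM HEPES pH 7.1, 50 µM ZnSO4, 0.05% Brij 35 / Timing: 15 min enzyme–compound preincubation, then 25 min nitrocefin reaction, 25 °C / Technique: plate fluorescence quenching by hydrolysis product, ex 480/em 530 nm / Repeats: singlicate testing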
PvdQ acylase: blocks Pseudomonas aeruginosa PvdQ acylase activity; purified PvdQ acylase, fluorescence plate reader; inhibition, % at 10 µM; 340,000 compounds, 0.063% hits; AID 488965; in the data active means inhibition above about 30%, passing the limit was not always enough;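 further: 0% = vehicle neutral wells and 100% = reference inhibitor wells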
PLCg1 ctr: inhibits human PLC-gamma1 in PLC-beta3 counter-screen; shares compounds with PLCg1 inh; purified PLC-gamma1, fluorogenic substrate, fluorescence; inhibition, % at 12.3 µM; 3,300 compounds, 3.1% hits; AID 743258
PLCb3 confirm: confirmation of human PLC-beta3 inhibitors; shares compounds with PLCg1 inh; 3,300 compounds, 1% hits; AID 743261; purified PLC-beta3, fluorogenic substrate fluorescence; inhibition, % at 12.3 µM; in the data active means inhibition above about 11%
The depositor's hits bear a star; u = inconclusive; x = not tested or not shown. Unless noted, no stated cut-off is given here; in the data, active means inhibition above about 9.5%; inactive means the rest.

SMILES	PLCb3 inh	VIM-2 inhibitor	PLCg1 inh	IMP-1 inh	PvdQ acylase	PLCg1 ctr	PLCb3 confirm
COc1ccccc1C/C(N)=N/O	11*	0	1	-3	-6	2	-75
O=C(CN1CCN(c2ccccc2)CC1)NC(=O)NCc1ccco1	1	-6	11*	-2	-9	-6	-4
COc1cccc(C(=O)N2CCN(Cc3ccccc3C(F)(F)F)CC2)c1	3	-4	7	-1	7	x	x
O=C(CSc1nc2c(c(C(F)(F)F)n1)CCc1ccccc1-2)NCc1ccc(F)cc1	13*	-2	13*	-4	-14	-8	-2
CC(SC(C)C(=O)NN=Cc1cccc(Cl)c1)C(=O)NN=Cc1cccc(Cl)c1 (stereo unspecified)	11*	x	9	x	-8	-12	-4
Oc1ccc(CN2CCCCC2)c2cccnc12	-1	0	-7	-3	-7	x	x
O=C(CN1CCN(C(=O)c2ccccc2)CC1)Nc1ccc(Br)cn1	3	-2	12*	-3	-12	-2	-3
CC(C)C[C@H](NC(=O)c1nc[nH]c1C(=O)N[C@@H](CC(C)C)C(=O)OCc1ccccc1)C(=O)OCc1ccccc1	4	-4	2	-4	16	x	x
Cc1ccccc1NS(=O)(=O)c1ccc2c(c1)CCC(=O)N2	5	x	13*	x	x	-5	-3
O=C(NCCc1c[nH]c2ccccc12)OCc1cn(Cc2ccc(F)cc2F)nn1	0	x	2	x	x	x	x
COc1ccc(/C=C2/CN(Cc3ccc(OC)cc3OC)C3=NC(c4ccc5ccccc5c4)CC(=O)N32)cc1 (stereo unspecified)	-117	x	-78	x	x	x	x
O=C(COc1ccc2ccc(=O)oc2c1)NC1CCN(Cc2ccccc2)CC1	-34	0	-55	-3	3	x	x
C[C@@H]1CN([C@H](C)CO)C(=O)c2cc(NS(=O)(=O)c3ccccc3)ccc2O[C@@H](C)CCCCO[C@@H]1CN(C)Cc1ccc(Cl)c(Cl)c1	3	x	0	x	x	x	x
CCN1C(=O)c2ccccc2S(=O)c2ccc(C(=O)N3CCCCCC3)cc21 (stereo unspecified)	11*	0	6	-2	-8	-6	-4
CCCCN(CC)S(=O)(=O)c1ccc2c(c1)CCCN2C(C)=O	0	0	2	-1	-12	x	x
CCOC(=O)c1cc(=O)c2c([N+](=O)[O-])ccc(OC)c2o1	5	5	9.6*	-1	-13	-5	-3
CCOC(=O)c1c(C)[nH]c(C(=O)COC(=O)c2oc3ccccc3c2C)c1C	4	-1	10*	-2	-1	-5	-4
CCCN1CCc2c(sc(NC(=O)c3ccc(S(=O)(=O)N4CCN(C(=O)OCC)CC4)cc3)c2C(N)=O)C1	-106	2	-108	2	-6	x	x
Cc1ncc([N+](=O)[O-])n1CC(=O)N/N=C/c1ccccc1F	11*	-2	6	-3	3	3	4
COc1ccc(/C=C/S(=O)(=O)NC2CCCC2)c(CNC(=O)OC(C)(C)C)c1	1	x	0	x	x	x	x
COC(=O)C(Cc1ccc(O)cc1)NS(=O)(=O)Cc1ccccc1 (stereo unspecified)	2	x	3	x	x	x	x
Cn1cc(/C=N/NC(N)=S)c2ccccc21	4	-3	10*	-2	-14	1	5
CC(C)C(NC(=O)c1ccccc1)C(=O)OCC(=O)N1CCN(c2ccccc2)CC1 (stereo unspecified)	-6	x	11*	x	-5	-1	0
O=[N+]([O-])c1ccc(N2CCCC2)cc1N1CCCC1	4	0	9.6*	-3	22	-5	-3
CCOc1cc(C(=O)N2CCC(CC3CC(c4ccc(Cl)cc4)=NO3)(C(=O)NCC3CCCCC3)CC2)cc(OCC)c1OCC (stereo unspecified)	11*	-2	4	-4	-17	-1	-2
SMILES	PLCb3 inh	VIM-2 inhibitor	PLCg1 inh	IMP-1 inh	PvdQ acylase	PLCg1 ctr	PLCb3 confirm
Cn1c(C(=O)NC2CCCCC2)cc2c(=O)n(C)c3ccccc3c21	-1	1	-3	-5	-13	x	x
Nn1c(SCC(=O)Nc2nccs2)nnc1-c1cc(-c2ccc(F)cc2)n[nH]1	3	x	2	x	x	x	x
CN(CCOC(=O)c1cccs1)C1CN(Cc2cn(Cc3ccccc3Cl)nn2)S(=O)(=O)C1 (stereo unspecified)	-4	x	3	x	x	x	x
COc1cccc(N2CCN(CC(=O)NCc3c(F)cccc3F)CC2)c1	-3	x	-7	x	x	x	x
CNC(C)C#Cc1ccc2oc3cc(C)c(C)cc3c(=O)c2c1 (stereo unspecified)	-43	x	-26	x	-15	x	x
Cc1ccc(S(=O)(=O)c2cccc(S(=O)(=O)N3CCCC3)c2)cc1S(=O)(=O)N1CCCC1	14*	-1	9.9*	-1	-1	-1	0
C=CCNC(=S)NNC(=O)c1ccc(C)c(Cl)c1	2	-4	13*	-4	-13	-5	0
C/C(=C/c1nc(N)n(Cc2ccccc2)c1Cc1ccccc1)Cn1[nH]c(=O)n(-c2ccccc2)c1=O	-1	x	0	x	x	x	x
CCOc1ccc(NC(=O)CN(C)C(=O)c2ccc(C)o2)cc1OCC	-1	-1	15*	0	-16	5	3
Cc1ccc(Sc2oc(/C=N/n3cnnc3)cc2Br)cc1	-14	-3	-14	2	-14	x	x
O=C1OCc2cc(NS(=O)(=O)c3cccs3)ccc21	-1	0	10*	-3	-25	-2	-6
Cc1cc(C)c(C#N)c(OCC2CCCO2)n1 (stereo unspecified)	11*	x	5	x	x	-7	-1
C/C=C/c1ccccc1OCCCN1CCC(C(O)(c2ccccc2)c2ccccc2)CC1	4	x	13*	x	x	1	2
CN1C(=O)c2cccc3c(Cl)ccc(c23)C1=O	-8	0	-4	0	-13	x	x
CN(C)c1nc(SCCOC(=O)COc2ccc(Cl)cc2Cl)nc(N(C)C)n1	2	-1	9.9*	-6	-14	-8	-6
Cn1cccc1C(C#N)c1ncc(C(F)(F)F)cc1Cl (stereo unspecified)	-8	0	-1	0	-1	x	x
COC(=O)c1cc2c(c3c4ccccc4n(S(C)(=O)=O)c13)C(=O)N(Cc1ccccc1)C2	-16	x	-14	x	x	x	x
Cc1onc(-c2c(F)cccc2Cl)c1C(=O)N1CCCC1	3	x	4	x	-16	x	x
COCc1[nH]nc2c1C(c1ccccc1)NC2=O (stereo unspecified)	2	x	4	x	x	x	x
CSc1sc(C(=O)O)c2c1C(=O)CC(C)(C)C2	0	x	2	x	-2	x	x
Cc1cccc(N2CCN(C(=O)c3ccc4ncsc4c3)CC2)c1C	3	-4	12*	-4	3	-8	-26
c1ccn2cc(-c3ccc4c(c3)OCCO4)nc2c1	-130	-3	-86	-2	u	x	x

High-throughput results from PubChem.
